# Measurements: the RNAGym collection of RNA variant scans (doi:10.1126/science.aae0568)
# Fewer inactive variants are shown than the library holds.
# B1: tRNA (parent)
# chain: GUUCCGUUGGCGUAAUGGUAACGCGUCUCCCUCCUAAGGAGAAGACUGCGGGUUCGAGUCCCGUACGGAACG
# Variants of: B1
# Experiment: yeast fitness relative to wild type (ratio to wild type); higher = fitter; tRNA-Arg(CCU), competitive growth, 37 C, YPD
# Outline: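 For this measurement, the tRNA-Arg(CCU) gene was varied by chemical synthesis at a 3% per-site mutation rate across 69 sites, and each variant was placed at the native genomic locus in Saccharomyces cerevisiae. The pooled strains went through a 24-hour competition in YPD at 37°C in six parallel replicates, with amplicons from start and end populations read by 100-nucleotide paired-end sequencing. Darwinian fitness relative to wild type followed from the change in each genotype's frequency. Genotypes needed ≥ 100 starting reads, and estimates < 0.5 were set to 0.5.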
row,Variant,yeast fitness
1,C11U C49U C61G A65C,0.534
2,C11U A20U U32A G39A A65C,≤ 0.5
3,C11U C49G A57G,≤ 0.5
4,C11U A40C U53A,0.586
5,C11U A20U C24U C29A,≤ 0.5
6,C11U C27A,0.791
7,C11U A36U C60A,≤ 0.5
8,C11U G12A C31U U53C A69U,≤ 0.5
9,C11U G51C U59G,0.534
10,C11U G18A C62A A70C,≤ 0.5
11,C11U G12A C24U C34G,≤ 0.5
12,C11U A40G,0.866
13,C11U G38C G48A,0.57
14,C11U C60G,0.607
15,C11U A20U A36G C55G,≤ 0.5
16,C11U C22A C31U G68C,≤ 0.5
17,C11U A36G C46U,0.77
18,C11U G12A C27U G52A C62U,≤ 0.5
19,C11U G25A,0.867
20,C11U U19A G41A C60G A65G,≤ 0.5
21,C11U C66A,0.65
22,C11U C66G,0.745
23,C11U G12C U26C A40U A57U,0.612
24,C11U A15U,0.757

row,Variant,yeast fitness
1,C11U C49U A65G,0.76
2,C11U G17A G48A G51C C60A U64C,0.623
3,C11U A20C U47G,≤ 0.5
4,C11U U13C C29U A37C C46A,≤ 0.5
5,C11U A21U G68C,0.69
6,C11U A21G A70C,0.818
7,C11U A42C C49G,≤ 0.5
8,C11U A15U C27G A40C,≤ 0.5
9,C11U C24G C27G A36U G38C C60G C66A,≤ 0.5
10,C11U C33U A43G,0.595
11,C11U C24G C33A A40C,0.955
12,C11U G25C A40U C49U,≤ 0.5
13,C11U A20C C29A C31U U32C A65C,≤ 0.5
14,C11U G58C,0.925
15,C11U A15U C22U,0.507
16,C11U G12A C31U U53C G63A A65C,≤ 0.5
17,C11U C29U C49A,≤ 0.5
18,C11U A20U G39A G63A A70U,≤ 0.5
19,C11U C34G A42C,≤ 0.5
20,C11U C30A G51A G67A,≤ 0.5
21,C11U U16C U26C A45C C46U,≤ 0.5
22,C11U A37C G56A,≤ 0.5
23,C11U C46G C49U,0.825
24,C11U G25A C29U G67A A70U,≤ 0.5

row,Variant,yeast fitness
1,C11U C34G,0.591
2,C11U C34G G50C,0.576
3,C11U C33U A36G G39A G44A C55G U59C,≤ 0.5
4,C11U C30U C34G G68C,≤ 0.5
5,C11U C31U C60A U64A,≤ 0.5
6,C11U C29G C33U,≤ 0.5
7,C11U C31G C34G A43U C61U A65U,≤ 0.5
8,C11U A20U G68A A70C,0.515
9,C11U A15G U32A C49A G56C,≤ 0.5
10,C11U A37C C46G C60U C61A,0.536
11,C11U C30A C55G A57C,≤ 0.5
12,C11U C22U G44C U64G,0.534
13,C11U A45C U59C,≤ 0.5
14,C11U U19A A37C A40C G63A,≤ 0.5
15,C11U G51C,0.718
16,C11U C27U U35C C61G,0.606
17,C11U C24G A70G,0.649
18,C11U A45U G58C A69C,≤ 0.5
19,C11U G12A G18C U47C G68C,≤ 0.5
20,C11U G25A C62G,0.569
21,C11U U19A U32A A37U,≤ 0.5
22,C11U G18C C31A,≤ 0.5
23,C11U C27U C31A U35C G48U C55G C66U A70C,≤ 0.5
24,C11U A37G A57G A70C,≤ 0.5

row,Variant,yeast fitness
1,C11U U16A C55A,≤ 0.5
2,C11U U16C C33A U53C C66G G67U,≤ 0.5
3,C11U G39A A40U,0.673
4,C11U A40G C61G,≤ 0.5
5,C11U U19A A42G U59A C60U,≤ 0.5
6,C11U C22U U54C,0.639
7,C11U G18C C33G G44A C46G C66U,0.606
8,C11U G39C C46U,0.756
9,C11U C27G G39C,≤ 0.5
10,C11U A57U A65U,0.653
11,C11U C34G C55G U59C C60U G67U,≤ 0.5
12,C11U A45G C49A,0.567
13,C11U A36G C46U G56A,≤ 0.5
14,C11U G12A,0.998
15,C11U C27U C31A U35C C55G C62U C66U A70C,≤ 0.5
16,C11U G23C G58A A70U,0.541
17,C11U C24G C27G A65U,0.576
18,C11U A36U A43C A57G,1.1
19,C11U U13C C24A U47A,≤ 0.5
20,C11U U16C G25A,0.9
21,C11U G67A,0.816
22,C11U G67U,0.846
23,C11U C31G U64G A69G,0.842
24,C11U C22G C30U U54C,≤ 0.5

row,Variant,yeast fitness
1,C11U A40U G67A,≤ 0.5
2,C11U A36G G44A C46U,0.993
3,C11U C31G,0.791
4,C11U C46G G51A,0.571
5,C11U C30U U47A G67C,≤ 0.5
6,C11U C31A C55G C60A A70G,0.535
7,C11U A42U A43G G52C C60G,≤ 0.5
8,C11U C22G U59C,0.575
9,C11U G17C C30A C33G C61U,0.581
10,C11U A42U,0.897
11,C11U A21G U64C,0.945
12,C11U U16C U19C,0.929
13,C11U U16C U28C A43C,≤ 0.5
14,C11U A15G C27G A45U,≤ 0.5
15,C11U G38A A40U G52C,0.568
16,C11U C22A C29G C33U A57U A70U,≤ 0.5
17,C11U A40C G51A C61U A69C,≤ 0.5
18,C11U U26A A36U,≤ 0.5
19,C11U G56A G67U,0.526
20,C11U G18A G23C C34U U59A A70C,≤ 0.5
21,C11U G50A A70U,0.702
22,C11U C24G C33A A40C U53C,0.626
23,C11U C34U G41A,≤ 0.5
24,C11U U19G A65C,0.696

row,Variant,yeast fitness
1,C11U A21U A43C G68C,≤ 0.5
2,C11U C27A G48A U53A C61G,≤ 0.5
3,C11U A36G A70G,0.672
4,C11U C30A U32G C49U C55G,≤ 0.5
5,C11U A43G A57U,0.568
6,C11U C22G U47C U53G,≤ 0.5
7,C11U C29U C55U,≤ 0.5
8,C11U C31A A42G C55A,≤ 0.5
9,C11U C49U A70C,0.672
10,C11U G25C C29G A43G C49G,0.546
11,C11U G50C C61U,0.581
12,C11U C29U A40C C49G,0.648
13,C11U A21C A42C A69C,≤ 0.5
14,C11U C22U G38A U54C,≤ 0.5
15,C11U C34U G48A,≤ 0.5
16,C11U C27U C31U A36C G44C A45G G56C,≤ 0.5
17,C11U A57U A70C,0.512
18,C11U A15U C22U G67A,≤ 0.5
19,C11U U16A U64A,0.514
20,C11U A21G,0.922
21,C11U A21U,1.02
22,C11U C55A C62U,≤ 0.5
23,C11U U19G A20U,0.764
24,C11U G12A G44C C46U,0.575

row,Variant,yeast fitness
1,C11U A20G C22A G23C U28G A43G A57G,≤ 0.5
2,C11U A65U G67C,≤ 0.5
3,C11U U19G A69U,0.782
4,C11U C29A U59G,≤ 0.5
5,C11U C24G C33G,0.541
6,C11U C30U A42U G51A A57U A65U A70U,≤ 0.5
7,C11U G48A G51C C61A A65C,≤ 0.5
8,C11U U19C U59C C61A,≤ 0.5
9,C11U A21G C55G,0.566
10,C11U A20C G25C C27A A37U,≤ 0.5
11,C11U C30A G39A U47A G63C,≤ 0.5
12,C11U C27G A43U,0.52
13,C11U C27G A43C,0.577
14,C11U C24G C29U G50A G58C G63A C66U G68A,≤ 0.5
15,C11U C24U,0.852
16,C11U C24A,0.606
17,C11U U13G U19A C22G G25A A69U,≤ 0.5
18,C11U C61G,0.638
19,C11U C61A,0.869
20,C11U G56A,0.901
21,C11U C29U C61U U64C,≤ 0.5
22,C11U G23A C33G A69C,≤ 0.5
23,C11U A42C A69U,0.773
